According to ChEMBL document CHEMBL1155356, “Design, synthesis, and structure-activity relationship of novel orally efficacious pyrazole/sulfonamide based dihydroquinoline gamma-secretase inhibitors” (Bioorg Med Chem Lett, 2009):

Key:
[1] = molecular target: Gamma-secretase; experiment: Inhibition of Gamma-secretase in human IMR-32 cells after 2 hrs by ELISA assay; type: cell-based
Summary of the method: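 γ-Secretase came from IMR-32 cell membranes, and compound was first diluted in DMSO. Reaction at 37 °C was started with MBPC-125 Swedish substrate, run for 2 h, then stopped with SDS. Cleaved substrate was measured by Aβ40-specific ELISA. Values are means of three experiments.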

[2] = Oxidative metabolic stability in human liver microsomes at 1 uM after 30 mins in presence of 1 mM NADPH; type: ADME, Microsome; settings: liver microsomes, read-out: Stability
Summary of the method: (§1)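 Oxidative stability: compound at 1 µM incubated 30 min at 37 °C in phosphate buffer with liver microsomes (0.5 mg/ml protein) plus 1 mM NADPH. Percent parent remaining reported. Human or mouse microsomes per line.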

[3] = Oxidative metabolic stability in mouse liver microsomes at 1 uM after 30 mins in presence of 1 mM NADPH; type: ADME, Microsome; settings: liver microsomes, read-out: Stability; summary of the method: as §1
[4] = system: Mus musculus; experiment: Reduction of cortical abeta40 level in FVB mouse at 3 mg/kg, po after 3 hrs; type: functional; design: scale not given: the % may be the effect or the level left
[5] = Apparent permeability from apical to basolateral side in MDCK2 cells at 5 uM after 120 mins; type: ADME, cell-based, Canis lupus familiaris, MDCK-II; settings: dog, MDCK
Summary of the method: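 Compound at 5 µM in mHBSS pH 7.4 applied to MDCK II cell monolayers for 120 min at 37 °C. Apical and basolateral chambers sampled and analysed by LC/MS/MS.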

[6] = system: Mus musculus; experiment: Reduction of cortical abeta40 level in FVB mouse at 30 mg/kg, po after 3 hrs; type: functional; design: scale not given: the % may be the effect or the level left
[7] = Metabolic stability in mouse liver microsomes at 2 uM after 30 mins in presence of 1 mM UDPGA; type: ADME, Microsome; settings: read-out: Stability
Summary of the method: (§2)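 Glucuronidation stability: 2 µM compound incubated 30 min at 37 °C in phosphate buffer with liver microsomes (0.5 mg protein), 1 mM UDPGA, 100 mM MgCl2 and 25 µg/mL alamethicin. Read-out is percent parent compound remaining. Human or mouse microsomes per line.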

[8] = Metabolic stability in human liver microsomes at 2 uM after 30 mins in presence of 1 mM UDPGA; type: ADME, Microsome; settings: read-out: Stability; summary of the method: as §2
[9] = Solubility in HBSS buffer at 20 mM at pH 7.4 after 1 hr; type: physicochemical
Summary of the method: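 20 mM DMSO stocks serially diluted in DMSO, then diluted 1:200 into HBSS pH 7.4. After 1 h incubation, plates read on a solubility scanner.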

IC50 [1]: 0.62 nM
remaining at 0.5 h, 1 µM [2]: 1%
remaining at 0.5 h, 1 µM [3]: 7%
Papp A→B at 2 h, 5 µM [5]: 19.8 ×10⁻⁶ cm/s
remaining at 0.5 h, 2 µM [7]: 91%
remaining at 0.5 h, 2 µM [8]: 77%
solubility at 1 h [9]: > 100 µM
SMILES: C[C@@H]1c2c[nH]nc2-c2cc(F)ccc2N1S(=O)(=O)c1ccc(Cl)cc1
Activity [4]: 7%
Activity [6]: 37%
